According to ChEMBL document CHEMBL4513216, “Probing the Open Global Health Chemical Diversity Library for Multistage-Active Starting Points for Next-Generation Antimalarials” (ACS Infect Dis, 2020):

assay: Toxicity liver stage against HepG2, at 10uM; type: cell-based; design: test concentration 10 uM, cell line HepG2-A16-CD81EGFP; conditions: human, HepG2-A16-CD81EGFP cells; read-out: INHIBITION
Summary of the method: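 Uninfected HepG2-A16-CD81EGFP cells, 3 × 10^3 per well, 1536-well, plated on prespotted compound at 10 μM final, parasite-free screening media added to match infected plates; puromycin 10 μM positive, DMSO 0.5% negative; run in parallel with 48 h PbLuc assay at 37 °C, 5% CO2; viability by CellTiter-Glo luminescence, normalized to controls.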

Structure (SMILES) | cytotoxicity at 10 µM
CN1C(=O)CO[C@H](c2ccc(NC(=O)NC(C)(C)C)cc2)[C@H]1CO | -0.973%
Cc1cccc2c1nc1n2[C@@H](CNC(=O)c2cnccn2)COC1 | 6.54%
CN(C)[C@@H]1CO[C@H](CNC(=O)C2CCCC2)[C@H]1O | -0.321%
CC(C)C[C@@H]1N[C@H](C(=O)NC2CCOCC2)Cc2c[nH]c3cccc1c23 | 8.24%
CCCNc1ccc(C(=O)NCCc2cccc(OC)c2)cn1 | 0.267%
O=C1CCC(c2ccccc2)=NN1CN1CCCCCC1 | -86.3%
COc1ccc(CNC(=O)CCc2nnc3ccccn3c2=O)cc1 | -13.5%
O=C(NC1CC1)C1CN(C(=O)c2cnccn2)C1 | -10.2%
O=S(=O)(NCC1CCN(c2cnccn2)CC1)c1cccs1 | 6.28%
CN1CCCC(C(=O)N2CCC(Oc3ccccn3)CC2)C1 (configuration not stated) | -5.15%
CCc1nc(-c2noc3ccc(C(=O)NCCN(C)C)cc23)co1 | -150%
CN(C)C(=O)CO[C@@H]1CN(Cc2ccccc2)[C@@H]2CCCO[C@@H]21 | 3.09%
Cn1ncc2c1NC(=O)CC2c1c(Cl)cccc1Cl (configuration not stated) | 55.1%
Cn1nnnc1SCc1cc2c(cc1Cl)OCO2 | 1.14%
O=C(O)CCNC(=O)Cc1csc(-c2cccc(Cl)c2)n1 | 8.32%
Cn1ccnc1CN1CCC2(COCCN(Cc3ccsc3)C2)C1 (configuration not stated) | -9.81%
Cc1oncc1C(=O)N1CCC2(CCN(Cc3ccccn3)C2=O)C1 (configuration not stated) | -11.4%
Cc1ccc(Cl)cc1NCc1nc2n(n1)CCCCC2 | 5.89%
CCN(CC)c1nc(C)cc(C(=O)Nc2cccc(C(N)=O)c2)n1 | 14.9%
Cc1cn[nH]c1C1COCCN1Cc1ccsc1 (configuration not stated) | 2.56%
CN(C)c1cccc(C(=O)N2CCn3c(nnc3C3CC3)C2)c1 | 0.7%
O=C(c1ccncc1)N1CCC2(COc3ncccc3S(=O)(=O)N2)C1 (configuration not stated) | 9.62%
CC(C)c1cc(Br)ccc1NC(=O)NCC(O)CO (configuration not stated) | 9.45%

Structure (SMILES) | cytotoxicity at 10 µM
OCCN(Cc1ccno1)Cc1cc(Br)ccc1F | 6%
Cc1ccc(OCc2cccc(C(=O)N(C)CCC#N)c2)cn1 | -3.3%
CCC1CCCCN1C(=O)CCn1cnc2sccc2c1=O (configuration not stated) | -9.79%
O=C1NCCCCC1Sc1ccc(F)c(F)c1 (configuration not stated) | 5.58%
N#CC1COCCN1C(=O)c1cccc2cc[nH]c12 (configuration not stated) | 7.1%
Cc1ccc(-c2cc(CS(=O)(=O)NC3CCCNC3=O)on2)cc1 (configuration not stated) | -172%
O=C(c1cc(F)cc(F)c1)N1CCC(O)(C(F)(F)F)CC1 | 7.08%
COC(=O)C(C)(C)NC(=O)c1cnc(C(C)(C)C)s1 | 3.87%
CNC(=O)c1cccc(NCC(=O)Nc2cc(C)nn2C)c1C | -1.49%
CCc1nc(CCNc2ncccn2)sc1C | 14.4%
O=C(CCNCc1cccc2c1OCCCO2)NC1CCCC1 | 0.66%
CC(NC(=O)NCCC(=O)OC(C)(C)C)c1nncn1C (configuration not stated) | 2.49%
CCCS(=O)(=O)CCN1CCN(c2cc(F)ccc2F)CC1 | -10%
O=c1c2sccc2ncn1CC(O)CN1CCOCC1 (configuration not stated) | 7.27%
Cc1cc(C(=O)NCC(O)c2c(Cl)cccc2Cl)nn1C (configuration not stated) | -9.38%
NC(=O)CC1CCN(C(=O)NCC2(c3ccccc3F)CC2)CC1 | 35.2%
Cc1cc(C)c(CNC(=O)N2CCC(N3CCNC3=O)CC2)c(=O)[nH]1 | 4.16%
CC(=O)NC1CCN(c2c(C#N)cnc3c(C)cc(F)cc23)CC1 | 7.72%
Cn1cc(C(=O)N2CCN(Cc3ccccn3)CC2)ccc1=O | 6.85%
COc1ccnc(N2CCN(C(=O)c3cc(C4CC4)[nH]n3)CC2)n1 | 6.85%
Cc1ccc2c(c1)C(NCc1nnc3n1CCCCC3)CCCO2 (configuration not stated) | -3.39%
COC(=O)C(C)(C)NC(=O)C1CC(=O)N(CC2CC2)C1 (configuration not stated) | -142%
Cc1ncsc1C(=O)Nc1ccccn1 | 11.3%

Structure (SMILES) | cytotoxicity at 10 µM
CCCS(=O)(=O)NC1CCN(c2cccc(F)c2C#N)CC1 | -5.6%
COc1cc2c(cc1OC)S(=O)(=O)N(Cc1cnn(C)c1)C2=O | 12.6%
Cc1cc(=O)n(C)cc1NC(=O)Cc1cccc(F)c1 | -3.86%
CC(C)(C)CCCC(=O)NS(=O)(=O)CC1CC1 | -6.19%
O=C(CSc1ccccc1)N1CCC(N2CCCCC2=O)CC1 | 11.2%
CCN(Cc1ccoc1)C(C(N)=O)c1ccc(Br)cc1 (configuration not stated) | -5.5%
CCN(CCC(=O)OC)C(=O)c1cccc(Cn2nc(C)cc2C)c1 | 7.59%
Cc1ccc(N2CCC(C(=O)NC3CCc4nccn4C3)CC2)nc1 (configuration not stated) | -7.39%
CC(=O)N1CCC[C@H]1C(=O)NCCCN(C(C)C)S(C)(=O)=O | -13%
CN(C)c1cc2c(nn1)CCN(C(=O)c1cc3ccccc3o1)C2 | -5.39%
Cc1ncsc1C(=O)NCCN1CCCCCC1=O | 12.1%
COc1ncccc1NC(=O)NC(CCCO)c1ccccc1 (configuration not stated) | 11.2%
Cc1cc(F)ccc1N1CCCC(Nc2nccn3cnnc23)C1=O (configuration not stated) | -6.62%
O=C(Cc1cccc(F)c1)NCCNS(=O)(=O)C1CCCC1 | 3.61%
CCc1ccc(S(=O)(=O)Nc2cn(C)cc(Br)c2=O)cc1 | -10.8%
Cc1cc(F)cc(S(=O)(=O)NCCCN2CCC(O)CC2)c1 | -20.1%
CCOCC1CN(C(=O)Cc2cccs2)Cc2ccnn2C1 (configuration not stated) | -78.7%
Cc1cccc(C(=O)N2CCCn3c(CN4CCCCC4)nnc3C2)c1 | -84%
CCCN1CCC(N2CCC(Cn3cc(CC(C)O)nn3)CC2)CC1 (configuration not stated) | -1.89%
N[C@H]1CN(C(=O)CCCc2ccc(F)cc2)C[C@@H]1C1CC1 | -2.45%
Cc1nc(N2CCCC2C(=O)NC(C)(C)CO)nc2ccccc12 (configuration not stated) | 0.215%
Cc1n[nH]c(C)c1Sc1ccccc1NC(=O)N1CCOCC(O)C1 (configuration not stated) | -2.42%
CC(=O)NCCCc1ncnn1-c1cccc(Cl)c1 | 0.254%

Structure (SMILES) | cytotoxicity at 10 µM
Cc1c(C(=O)N2CCCC(C(=O)c3nccn3C)C2)c[nH]c(=O)c1C#N (configuration not stated) | 5.73%
CC(=O)Nc1ccc(C(=O)Nc2cnc3n2CCCC3)c(C)c1 | -1.14%
O=C(O)C(c1ccc2[nH]ccc2c1)N1CCN(c2cnccn2)CC1 (configuration not stated) | 2.56%
CN(C)CCN1CC(C(=O)N2CCC(c3cccc(O)c3)CC2)CC1=O (configuration not stated) | 0.0902%
CNCc1n[nH]c(=O)n1-c1cccc(Cl)c1Cl | 0.396%
CN1CCC(CNC(=O)Cc2ccc(N(C)C)cc2)CC1 | 6.8%
Cc1noc(C)c1CN1C[C@@H](C(=O)O)[C@H](c2ccccn2)C1 | -6.9%
Cc1cc2nc(-c3cn(C4CCNCC4)nn3)[nH]c2cc1C | -8.1%
CCN(CCOC)C(=O)c1cc(COc2ccc3c(c2)CCCC3)on1 | -146%
COCc1nc(NC(C)Cc2cc(C)n[nH]2)c2cnn(C)c2n1 (configuration not stated) | -10%
Cc1cc(NCc2ccc(O)cc2)n2nc(C)cc2n1 | -0.881%
CC(Cn1cncn1)NCCN1CCc2ccccc21 (configuration not stated) | -3.21%
Cc1noc(C)c1CN1C[C@@H](C(=O)O)[C@H](C(C)C)C1 | 3.51%
COc1ccc(CNC(=O)CCN2C[C@@H](C)[C@](O)(C3CC3)C2)cc1 | -12.5%
O=C(c1cncc(N2CC[C@@]3(O)CCNC[C@H]3C2)n1)N1CCCC1 | -8.19%
C[C@@H]1CN(C(=O)CCN2CCCC2)CC[C@@]1(O)C1CCOCC1 | -5.15%
c1cnc(N2CCC(C3CCN(CCCn4cccn4)C3)CC2)nc1 (configuration not stated) | 7.5%
CCSCCNC(=O)C(c1cccc(F)c1)N(C)C (configuration not stated) | -11.9%
COc1cccc(OCc2cc(C(=O)NC[C@H]3CCCN3)n[nH]2)c1 | -4.9%
Cc1nc(CN2CCCC(CCc3c(F)cccc3F)C2)c[nH]1 (configuration not stated) | -21%
CCCN1CC(C(=O)Nc2ccccn2)CC1=O (configuration not stated) | -16.4%
CC(C)c1nc(N2CC(N3CCCCC3C)C2)c2cnn(C)c2n1 (configuration not stated) | -15.5%
Cc1c(CN2CCCC(c3[nH]ncc3S(C)(=O)=O)C2)cnn1C (configuration not stated) | 4.69%

Structure (SMILES) | cytotoxicity at 10 µM
COc1cccc(S(=O)(=O)NC(=O)CC2CCCO2)c1 (configuration not stated) | 7.53%
Cc1nn(C)c(N(C)C)c1CNCC(O)c1ccccc1F (configuration not stated) | -7.9%
COCCN1CCC(NCc2ccc(F)cc2F)C1 (configuration not stated) | -2.67%
CCOCCCn1c(NC(=O)c2ccnc(C)n2)nc2ccccc21 | -21.1%
Cc1cc(C)n(CC2CCCN2C(=O)c2cccc3c2OCO3)n1 (configuration not stated) | -15.7%
Cc1noc(C)c1C(=O)N1CCC(Nc2cccnn2)CC1 | -4.48%
Cc1nc(C)n(C2CCCN(C(=O)Cc3cn4ccccc4n3)C2)n1 (configuration not stated) | -18.3%
O=C(CNCCn1cccn1)NCC1(c2ccccc2)CCOCC1 | -8.27%
CCOC1CCN(CC(=O)Nc2oc(C)c3c(C)n[nH]c(=O)c23)CC1 | -14.4%
CCCNC(=O)NCc1cccnc1OC | 4.6%
COc1cccc(C(=O)NCCCN2CCc3ccccc3C2)c1OC | 6.67%
c1cnnc(N2CCCC2CNCc2cnc(N3CCCC3)nc2)c1 (configuration not stated) | 7.96%
CO[C@@H]1CC[C@H]2[C@H]1OCCN2Cc1ccc(F)cc1 | 1.82%
CC[C@@H]1N(Cc2ccncc2)CCC[C@]12CCC(=O)N2CCOC | 11.5%
Cc1cc(C(=O)N2C[C@@H]3COC[C@]3(CN(C)C)C2)c(C)o1 | -131%
Cn1ccnc1CN1CCC2(CC(=O)N(c3cccc(F)c3)C2)C1 (configuration not stated) | 6.97%
CSc1nc(N)c2c(n1)N=C1COC(=O)C1C2c1cccc(O)c1 (configuration not stated) | 32.8%
COc1ccc(CNCC2(COc3cccnc3)C[C@@H](O)[C@@H](O)C2)cc1 (some centres not stated) | -57%
CCN(CC)c1ccc(C(=O)N2C[C@H]3CC[C@@H](C2)N(CCOC)C3)cc1 | -12.3%
O=C1[C@@H]2CC[C@@H](CN(S(=O)(=O)c3ccccc3)C2)N1Cc1cscn1 | -6.23%
